Experimental data of several laboratories.
Compare with care: the assays were run in different laboratories.
Target: Mitogen-activated protein kinase kinase kinase 5 (MAP3K5, Homo sapiens, UniProt Q99683)
One construct used (Q99683 1-1374): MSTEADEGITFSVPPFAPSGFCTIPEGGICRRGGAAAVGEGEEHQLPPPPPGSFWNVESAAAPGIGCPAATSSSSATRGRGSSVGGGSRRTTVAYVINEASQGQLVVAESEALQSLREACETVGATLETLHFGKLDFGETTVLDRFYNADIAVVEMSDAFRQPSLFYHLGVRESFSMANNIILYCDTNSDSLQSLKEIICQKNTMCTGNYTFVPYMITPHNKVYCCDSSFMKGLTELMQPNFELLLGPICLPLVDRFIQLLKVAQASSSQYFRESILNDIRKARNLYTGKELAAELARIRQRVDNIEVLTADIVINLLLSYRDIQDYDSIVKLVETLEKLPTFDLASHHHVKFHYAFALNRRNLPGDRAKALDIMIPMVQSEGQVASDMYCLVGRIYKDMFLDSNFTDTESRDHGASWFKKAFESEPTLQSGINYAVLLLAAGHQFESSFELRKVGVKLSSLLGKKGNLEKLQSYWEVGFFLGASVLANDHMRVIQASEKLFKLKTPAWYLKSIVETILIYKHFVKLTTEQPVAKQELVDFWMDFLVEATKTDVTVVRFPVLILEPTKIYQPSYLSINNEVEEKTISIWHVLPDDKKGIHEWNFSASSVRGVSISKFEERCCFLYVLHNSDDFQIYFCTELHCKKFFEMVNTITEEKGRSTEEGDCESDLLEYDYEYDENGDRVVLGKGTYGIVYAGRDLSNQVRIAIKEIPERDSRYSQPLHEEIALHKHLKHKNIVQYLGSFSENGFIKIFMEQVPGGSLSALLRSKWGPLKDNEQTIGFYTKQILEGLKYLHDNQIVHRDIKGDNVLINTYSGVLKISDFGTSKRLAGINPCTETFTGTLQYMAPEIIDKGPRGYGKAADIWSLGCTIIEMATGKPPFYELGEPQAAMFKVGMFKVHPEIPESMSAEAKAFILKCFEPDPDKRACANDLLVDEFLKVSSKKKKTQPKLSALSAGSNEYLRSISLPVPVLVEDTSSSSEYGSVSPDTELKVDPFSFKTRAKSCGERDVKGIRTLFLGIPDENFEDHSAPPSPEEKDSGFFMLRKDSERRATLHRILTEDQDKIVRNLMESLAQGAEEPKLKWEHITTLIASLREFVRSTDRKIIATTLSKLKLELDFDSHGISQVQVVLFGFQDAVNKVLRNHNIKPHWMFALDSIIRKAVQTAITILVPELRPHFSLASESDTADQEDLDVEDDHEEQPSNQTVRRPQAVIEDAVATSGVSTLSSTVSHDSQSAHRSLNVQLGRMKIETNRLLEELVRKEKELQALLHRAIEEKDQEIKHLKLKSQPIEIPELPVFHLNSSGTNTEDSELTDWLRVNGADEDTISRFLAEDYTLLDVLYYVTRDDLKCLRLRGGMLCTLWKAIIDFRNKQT

| SMILES | read-out | method | tested at | remaining binding [%] |
| --- | --- | --- | --- | --- |
| CN(C)c1nccc(-c2cnn3ncccc23)n1 | binding |  | 1 µM | 87 |
| O=C(Nc1ccc(Oc2ccc(F)cc2)cc1)N1CCc2ncccc2[C@H]1c1ccc(F)cc1 | cell-free assay | competition with immobilised ligand | 1 µM | 87 |
| CN(CCCC(F)(F)F)c1nccc(-c2cnn3ncccc23)n1 | binding |  | 1 µM | 76 |
| c1cncc(-c2cccc(Nc3nccc(NC4CCCCC4)n3)c2)c1 | binding | competition with immobilised ligand | 10 µM | 100 |
| O=C(O)[C@@H]1[C@@H](Cn2nnc3ccccc3c2=O)CC[C@H]1C(=O)c1ccc(OCCC2CCOCC2)cc1 | cell-free assay | competition with immobilised ligand | 1 µM | 94 |
| Cc1cnc(Nc2ccc(C(=O)N3CCC(N4CCCC4)CC3)cc2)nc1-c1cc2ccccc2s1 | binding | competition with immobilised ligand | 1 µM | 100 |
| CN(c1nccc(-c2cnn3ncccc23)n1)C1CC1 | binding |  | 1 µM | 100 |
| N#Cc1ccc(Nc2ccc3[nH]c(=O)[nH]c3c2)c(Cl)c1 | cell-free assay | competition with immobilised ligand | 1 µM | 90 |
| CC1CCCN1c1nccc(-c2cnn3ncccc23)n1 (stereo not drawn) | binding |  | 1 µM | 79 |
| CNC(=O)Nc1ccc2c(c1)CC[C@@]21OC(=O)N(CC(=O)N(Cc2ccc(F)cc2)[C@@H](C)C(F)(F)F)C1=O | cell-free assay | competition with immobilised ligand | 1 µM | 94 |
| O=C(c1ccc(Nc2nccc(-c3cc4ccccc4s3)n2)cc1)N1CCC(N2CCCC2)CC1 | binding | competition with immobilised ligand | 1 µM | 100 |
| c1cnn2ncc(-c3ccnc(N4CCC45COC5)n3)c2c1 | binding |  | 1 µM | 100 |
| CNC(=O)[C@@H]1CC[C@@H](n2c(-c3ccc4cnccc4c3)nc3ccc(C(=O)NCc4cccc(C(N)=O)c4)cc32)C1 | binding | competition with immobilised ligand | 1 µM | 92 |
| O=C(Nc1c[nH]nc1C(=O)NC1CCNCC1)c1cc(F)cc(F)c1 | binding | competition with immobilised ligand | 1 µM | 100 |
| O=C(c1ccc(Nc2ncc(Cl)c(-c3ccc(Cl)s3)n2)cc1)N1CCC(N2CCCC2)CC1 | binding | competition with immobilised ligand | 1 µM | 100 |
| COc1cnc(Nc2cccc(S(N)(=O)=O)c2)nc1N1CCN(c2ccccc2)CC1 | binding | competition with immobilised ligand | 1 µM | 100 |
| N[C@H]1CCN(c2nccc(-c3cnn4ncccc34)n2)C1 | binding |  | 1 µM | 99 |
| COc1cc(-c2cn(C3CCc4ccccc4N(CC(F)(F)F)C3=O)nn2)ccc1-n1ccc(C)n1 (stereo not drawn) | cell-free assay | competition with immobilised ligand | 1 µM | 100 |
| CCN1CCN(Cc2ccc(C(=O)Nc3ccc(C)c(Oc4ccc5c(c4)CC(=O)N5)c3)cc2C(F)(F)F)CC1 | binding | competition with immobilised ligand | 1 µM | 100 |
| Cc1nc(N2CC[C@@H](O)C2)ncc1-c1cc(C(F)(F)F)cc2[nH]ncc12 | binding | competition with immobilised ligand | 1 µM | 100 |
| COc1ncc2cc3ccccc3nc2c1C#N | cell-free assay | competition with immobilised ligand | 5 µM | 96 |
